The list is not random: actives were taken first. Their share in the collection is about 1.6%.
SENP1 FRET inh – human SENP1 catalytic domain inhibitors, primary screen, biochemical, FRET, uHTS; Sentrin-specific protease 1 (Homo sapiens), Q9P0U3; recombinant SENP1 catalytic domain, CyPet-SUMO1-YPet FRET cleavage; inhibition, % at 10 µM; 0.21% of 360,000 active; AID 624204, 2012;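 active = inhibition at least 30% at 10 µM, raw YFP signal under a set limit, fluorescence ratio 0.5 to 1.5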;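 note: 0% = enzyme with DMSO and 100% = no enzyme wells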
Target sequence (Q9P0U3 419-644 limits assumed): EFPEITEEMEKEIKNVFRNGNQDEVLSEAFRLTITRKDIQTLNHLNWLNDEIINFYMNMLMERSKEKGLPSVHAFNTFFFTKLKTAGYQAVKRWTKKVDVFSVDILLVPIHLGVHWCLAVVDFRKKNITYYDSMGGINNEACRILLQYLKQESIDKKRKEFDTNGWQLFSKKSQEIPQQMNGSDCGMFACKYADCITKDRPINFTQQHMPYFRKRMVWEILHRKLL
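Test system: recombinant human SENP1 catalytic domain, His6-tagged / Medium: pH 8 Tris buffer with EDTA, NaCl, BME, BSA, NP40, catalase / Also added: SUMO1 FRET substrate flanked by Cypet and Ypet, 25 nM / Times: 50 min reaction at room temperature / Signal: FRET, CFP and YFP emission / Control set: no-enzyme low control and enzyme-plus-DMSO high control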
Rpn11 inh – Rpn11 (PSMD14) deubiquitinase inhibitors, primary screen, biochemical, fluorescence polarization, uHTS; 26S proteasome non-ATPase regulatory subunit 14 (Homo sapiens), O00487; human 26S proteasome, Ub4-pepOG fluorescence polarization; 20S core pre-blocked with epoxomicin; inhibition, % at 20 µM; 0.59% of 360,000 active; AID 588493, 2011;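 active = inhibition at 20 µM, scaled to each plate's controls, above about 33%, limit read from the data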
HNF4A DNA FP – change in binding of human HNF4A to DNA, primary screen, biochemical, fluorescence polarization, FITC-DNA. AID 1224865, 2016. 1 h. Hepatocyte nuclear factor 4-alpha (Homo sapiens), P41235. activity change, % at 10 µM. 0.3% of 360,000 active; in the data active = activity change above about 30%, passing the limit was not always enough
TPT1 inh – Candida albicans TPT1 enzyme inhibitors, primary screen, biochemical, fluorescence polarization; tRNA 2'-phosphotransferase TPT1 (Candida albicans SC5314); 0.81% of 300,000 active; inhibition, % at 5 µM; AID 1962, 2009; recombinant caTPT1, FP RNA substrate dephosphorylation;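 active = inhibition above the mean of all tested compounds plus 3 SD, set per screening campaign, cut at about 24% in these data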;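 note: plate controls were DMSO alone for no effect and ferristatin control at 100 nM for full effect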
CSN deneddyl inh – inhibitors of CSN-mediated cullin deneddylation, primary screen, biochemical, fluorescence polarization, uHTS; 0.38% of 360,000 active; COP9 signalosome complex subunit 5 (Homo sapiens), Q92905; inhibition, % at 12.5 µM; Purified CSN, SCF-Nedd8-OG deneddylation;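 active = pattern-corrected inhibition above about 35%, with an unprinted fluorescence ratio check between 0.5 and 1.5, limit read from the data, passing the limit was not always enough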;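 note: 0% = enzyme with substrate and 100% = substrate without enzyme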
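Material: human Csn5 produced in HEK293T cells; Input: enzyme 0.24 nM; Reagent: SCFSkp2-Nedd8OG substrate at 10 nM final; Dosing: 12.5 µM compound; Incubation: 90 min reaction at room temperature; Detection: fluorescence polarization of the substrate; Evaluation: % inhibition of substrate cleavage by Csn5; Control set: substrate-only high control, full reaction low control.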
Rpn11 inh conf – Rpn11 (PSMD14) deubiquitinase inhibitors, confirmation, biochemical, fluorescence polarization, single concentration | shares compounds with Rpn11 inh | AID 602318, 2012 | inhibition, % at 20 µM | 29% of 1,900 active | purified human 26S proteasome, Ub4-pepOG fluorescence polarization; proteasome pretreated with epoxomicin
MMP-2 inh – MMP-2 enzyme inhibition, confirmation, counter-screen for RPN11 inhibitor project, biochemical, fluorescence, single concentration; AID 602330, 2012; 4% of 1,900 active; shares compounds with Rpn11 inh; recombinant MMP-2, FRET peptide cleavage fluorescence; inhibition, % at 20 µM;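 note: human MMP-2 activated beforehand with APMA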
Thrombin inh – bovine thrombin protease inhibition, confirmation, counter-screen for Rpn11 inhibitor project, biochemical, fluorescence polarization, single concentration; bovine thrombin cleavage of Ub4-pepOG; inhibition, % at 20 µM; shares compounds with Rpn11 inh; 13% of 1,900 active;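 active = mean inhibition at least 40% at 20 µM, or signal 3 deviations below plate average, so some actives read negative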;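 note: plate controls were thrombin with DMSO for no effect and buffer wells lacking thrombin for full effect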
* = called active by the depositor; x = not tested or not shown. Cut-off read from the data, not from the text of the source, unless noted: active = inhibition above about 40%; inactive = the rest.

SMILES	SENP1 FRET inh	Rpn11 inh	HNF4A DNA FP	TPT1 inh	CSN deneddyl inh	Rpn11 inh conf	MMP-2 inh	Thrombin inh
CN(C)C=NC(=O)c1cn(-c2ccc(F)cc2)c(=O)c2ccccc12	-1	2	-3	0	-3	x	x	x
CC(=O)Nc1ccc(/C=N/NC(=O)CNC(=O)c2ccccc2)cc1	0	-1	0	-1	-4	x	x	x
COc1ccc(N2CCc3c(C)nc4c(OC)cccc4c32)cc1	0	43*	5	0	10	-15	-25	-2
CN(C)S(=O)(=O)c1cccc(NC(=O)c2cc3c(=O)n4ccccc4nc3s2)c1	-30	85*	7	-2	0	0	9	-2
Cc1ccc(-c2nc3cccnc3s2)cc1NC(=O)c1ccco1	0	6	1	-2	3	x	x	x
CN1CCN(S(=O)(=O)c2cccc(C(=O)Nc3sc4c(c3C(N)=O)CCCC4)c2)CC1	-3	90*	0	2	1	6	25	-3
Cc1ccc(C(=O)O)cc1NC(=S)NC(=O)c1ccc(-c2ccc(Cl)cc2)o1	2	48*	1	3	0	13	45*	-23
C#CCn1c(=NC(=O)c2cc(-c3cccs3)nc3ccccc23)sc2cc(S(N)(=O)=O)ccc21	-31	70*	7	2	7	23	-14	9
Cc1nn(-c2ccccc2)c(Cl)c1/C=N/NC(=O)c1cccc(S(=O)(=O)N2CCCC2)c1	1	40*	34	2	14	28	31	-10
CC(C)[C@@H]1Cc2[nH]c(=O)[nH]c(=O)c2[C@H](C)O1	-1	x	-2	x	-2	x	x	x
Cc1ccc2nc(NC(=O)c3ccc(S(=O)(=O)N4CCCc5ccccc54)cc3)sc2c1	3	41*	-2	-6	-4	-15	-34	-14
O=C1NC(=O)C2(COC(c3ccccc3Cl)OC2)S1 (centres undefined)	0	-5	2	0	2	x	x	x
CCOc1ccc(NC(=O)/C=C/c2ccc(OC)cc2)c([N+](=O)[O-])c1	28	48*	24	7	16	-16	-26	-20
COC(=O)c1ccc(C)c(NC(=O)CSc2sc3c(O)cc(=O)[nH]c3c2C#N)c1	-15	44*	-19	5	13	24	24	-5
C#CCOCCOCCOCCNc1nc(N2CCN(C(=O)CCCCCCCCCCNC(=O)[C@@H](CCSC)n3cc(CCO)nn3)CC2)nc(N2CCN(C(=O)CCCCCCCCCCNC(=O)[C@H]([C@@H](C)CC)n3cc(CCCCCN)nn3)CC2)n1	x	x	x	0	x	x	x	x
COC(=O)c1ccc(C(=O)OC)c(NC(=O)COC(=O)CCOc2ccc(C)cc2)c1	-1	3	4	1	0	x	x	x
O=C(NCCOc1ccccc1)c1cccc2c1C(=O)c1ccc(Cl)cc1S2(=O)=O	2	4	3	x	-3	x	x	x
Nc1ncnc2c1ncn2[C@@H]1O[C@H](CCC(=O)NCc2ccccc2)[C@@H](O)[C@H]1O	-5	7	2	x	0	x	x	x
Cc1nc2ccccn2c1-c1csc(NCc2ccco2)n1	-1	103*	-2	-4	-1	-10	34	-20
CCOc1ccc2nc(NC(=O)Cn3[nH]c(=O)c4ccccc4c3=O)sc2c1	-3	68*	33	21	14	56*	-4	25

Screens as filed in PubChem BioAssay.
